Experimental data reported in ChEMBL document CHEMBL4321819, “Simple Structural Modifications Converting a Bona fide MDM2 PROTAC Degrader into a Molecular Glue Molecule: A Cautionary Tale in the Design of PROTAC Degraders” (J Med Chem, 2019).
Activity calls are given as the source filed them. The rule behind the calls is not given here.

Columns and labels:
[1] = target: Cellular tumor antigen p53 (Homo sapiens) (UniProt P04637); assay: Activation of p53 in human RS4:11 cells assessed as increase in BAX mRNA expression at 3 nM after 1 to 2 hrs by qRT-PCR analysis; assay type: cell-based
Chain of Cellular tumor antigen p53 (Homo sapiens) (P04637 whole entry, looked up): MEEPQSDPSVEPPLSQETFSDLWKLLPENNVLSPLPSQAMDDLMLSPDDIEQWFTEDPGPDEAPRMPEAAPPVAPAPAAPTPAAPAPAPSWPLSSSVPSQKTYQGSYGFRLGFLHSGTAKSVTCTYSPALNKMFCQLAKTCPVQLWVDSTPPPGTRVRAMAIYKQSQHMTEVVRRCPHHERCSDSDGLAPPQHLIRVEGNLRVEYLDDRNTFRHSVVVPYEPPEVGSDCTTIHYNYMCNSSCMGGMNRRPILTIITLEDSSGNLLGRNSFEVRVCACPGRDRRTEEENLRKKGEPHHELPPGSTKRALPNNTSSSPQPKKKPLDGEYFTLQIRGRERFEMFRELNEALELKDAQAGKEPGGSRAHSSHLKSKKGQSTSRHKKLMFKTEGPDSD
In short: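 RS4;11 cells (RPMI 1640, 10% FBS, 37 °C, 5% CO2) treated with 3 nM or 10 nM compound; total RNA extracted and mRNA of p53 targets MDM2, CDKN1A, PUMA and BAX quantified by qRT-PCR. Mean ± standard error from at least three independent experiments.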

[2] = target: T1, Protein cereblon/Eukaryotic peptide chain release factor GTP-binding subunit ERF3A/DNA damage-binding protein 1/Cullin-4A (Homo sapiens) (UniProt Q96SW2+Q16531+Q13619+P15170); assay: Protac activity at GSPT1/CUL4/DDB1/CRBN in human RS4:11 cells expressing wild type p53 assessed as decrease in GSPT1 protein level at 10 nM by Western blot analysis; assay type: cell-based; conditions: TDE = time-dependent effect
T1 sequence (P15170 whole entry, looked up): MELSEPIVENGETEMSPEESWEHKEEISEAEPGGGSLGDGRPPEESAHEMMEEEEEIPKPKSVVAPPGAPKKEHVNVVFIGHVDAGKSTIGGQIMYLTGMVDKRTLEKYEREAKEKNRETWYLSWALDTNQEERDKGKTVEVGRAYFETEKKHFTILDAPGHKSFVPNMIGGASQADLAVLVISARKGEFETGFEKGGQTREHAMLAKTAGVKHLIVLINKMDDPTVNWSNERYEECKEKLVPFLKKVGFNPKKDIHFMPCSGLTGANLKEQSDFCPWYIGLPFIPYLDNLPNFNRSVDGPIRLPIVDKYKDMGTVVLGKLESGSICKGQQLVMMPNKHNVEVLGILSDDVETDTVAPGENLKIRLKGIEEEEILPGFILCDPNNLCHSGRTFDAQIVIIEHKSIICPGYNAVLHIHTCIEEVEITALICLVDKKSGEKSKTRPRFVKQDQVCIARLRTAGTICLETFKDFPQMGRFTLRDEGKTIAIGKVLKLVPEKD
T1 sequence (Q13619 whole entry, looked up): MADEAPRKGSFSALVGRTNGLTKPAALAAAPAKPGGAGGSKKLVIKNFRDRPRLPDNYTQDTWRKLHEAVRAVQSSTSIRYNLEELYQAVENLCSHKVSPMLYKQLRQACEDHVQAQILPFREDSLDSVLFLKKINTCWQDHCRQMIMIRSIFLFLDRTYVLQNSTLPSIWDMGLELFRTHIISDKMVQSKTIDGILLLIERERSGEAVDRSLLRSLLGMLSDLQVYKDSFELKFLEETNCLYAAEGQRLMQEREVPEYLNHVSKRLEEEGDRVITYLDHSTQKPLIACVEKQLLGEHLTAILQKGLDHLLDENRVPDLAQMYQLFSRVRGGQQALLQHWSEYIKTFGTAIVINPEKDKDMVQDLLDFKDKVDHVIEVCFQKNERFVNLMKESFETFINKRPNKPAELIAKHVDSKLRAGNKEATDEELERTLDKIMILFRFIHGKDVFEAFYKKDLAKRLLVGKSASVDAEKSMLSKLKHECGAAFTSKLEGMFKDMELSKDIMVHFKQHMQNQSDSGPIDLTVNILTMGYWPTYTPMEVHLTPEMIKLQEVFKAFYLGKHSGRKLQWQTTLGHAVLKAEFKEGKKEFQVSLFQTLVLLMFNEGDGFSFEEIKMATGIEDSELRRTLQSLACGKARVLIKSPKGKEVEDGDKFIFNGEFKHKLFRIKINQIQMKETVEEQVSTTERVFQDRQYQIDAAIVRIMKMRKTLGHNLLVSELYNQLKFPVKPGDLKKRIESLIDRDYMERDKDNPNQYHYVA
T1 sequence (Q16531 whole entry, looked up): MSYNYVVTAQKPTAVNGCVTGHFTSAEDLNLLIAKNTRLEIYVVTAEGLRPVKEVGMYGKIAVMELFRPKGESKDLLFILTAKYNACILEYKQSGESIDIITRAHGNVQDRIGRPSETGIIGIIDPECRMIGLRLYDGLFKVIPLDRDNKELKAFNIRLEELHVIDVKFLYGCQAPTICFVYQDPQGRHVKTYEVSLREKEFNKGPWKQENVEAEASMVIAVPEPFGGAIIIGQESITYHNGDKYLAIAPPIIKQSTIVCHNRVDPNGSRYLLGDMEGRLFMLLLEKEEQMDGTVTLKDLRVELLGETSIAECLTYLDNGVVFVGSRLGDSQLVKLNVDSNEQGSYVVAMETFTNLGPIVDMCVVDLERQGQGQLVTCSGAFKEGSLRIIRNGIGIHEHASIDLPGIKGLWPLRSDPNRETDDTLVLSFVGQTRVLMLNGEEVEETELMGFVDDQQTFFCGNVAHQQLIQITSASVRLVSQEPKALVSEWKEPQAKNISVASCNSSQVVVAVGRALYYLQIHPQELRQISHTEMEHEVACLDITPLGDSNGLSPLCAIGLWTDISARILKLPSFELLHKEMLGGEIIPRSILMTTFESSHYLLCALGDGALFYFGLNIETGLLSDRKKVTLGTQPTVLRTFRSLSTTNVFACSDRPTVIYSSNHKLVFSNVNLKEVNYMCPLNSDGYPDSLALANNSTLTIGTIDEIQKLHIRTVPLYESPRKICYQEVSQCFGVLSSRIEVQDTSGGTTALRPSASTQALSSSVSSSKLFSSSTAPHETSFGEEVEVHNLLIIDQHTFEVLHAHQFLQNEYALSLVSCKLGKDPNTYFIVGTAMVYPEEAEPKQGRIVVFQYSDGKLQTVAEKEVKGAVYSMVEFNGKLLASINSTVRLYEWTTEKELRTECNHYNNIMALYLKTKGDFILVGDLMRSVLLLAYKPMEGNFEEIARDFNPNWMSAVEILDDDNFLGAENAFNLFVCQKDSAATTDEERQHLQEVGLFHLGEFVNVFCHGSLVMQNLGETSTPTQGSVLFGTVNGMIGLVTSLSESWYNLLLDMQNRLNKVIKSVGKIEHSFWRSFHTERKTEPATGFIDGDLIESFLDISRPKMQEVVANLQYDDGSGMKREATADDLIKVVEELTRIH
T1 sequence (Q96SW2 whole entry, looked up): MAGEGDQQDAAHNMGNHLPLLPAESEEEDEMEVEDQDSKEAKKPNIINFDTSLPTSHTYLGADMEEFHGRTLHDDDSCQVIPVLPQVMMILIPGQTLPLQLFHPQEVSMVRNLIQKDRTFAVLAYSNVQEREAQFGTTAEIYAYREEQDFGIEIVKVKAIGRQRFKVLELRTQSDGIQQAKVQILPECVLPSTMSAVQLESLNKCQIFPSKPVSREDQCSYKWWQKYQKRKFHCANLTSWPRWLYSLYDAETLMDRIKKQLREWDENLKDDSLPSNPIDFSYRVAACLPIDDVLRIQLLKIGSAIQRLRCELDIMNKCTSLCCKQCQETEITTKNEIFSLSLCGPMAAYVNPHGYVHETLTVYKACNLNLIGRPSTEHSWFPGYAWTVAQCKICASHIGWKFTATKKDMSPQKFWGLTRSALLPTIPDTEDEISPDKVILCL
In short: (§1)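 RS4;11 (wild-type p53) or RS4;11/IRMI-2 (MDM2 inhibitor-resistant derivative, mutant p53) cells kept in RPMI 1640 with 10% FBS at 37 °C, 5% CO₂. 2×10^6 cells/well treated at the indicated concentrations and times, then lysed in ice-cold lysis buffer with protease inhibitor. GSPT1 detected by Western blot with a specific antibody.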

MDA-MB-468 [3] = assay: Antiproliferative activity against human MDA-MB-468 cells harboring mutant p53 assessed as cell growth inhibition without interaction with cereblon after 4 days by WST-8 assay; assay type: functional, cell-based; conditions: MDA-MB-468, 96 h
[4] = target: T1, Protein cereblon/Eukaryotic peptide chain release factor GTP-binding subunit ERF3A/DNA damage-binding protein 1/Cullin-4A (Homo sapiens); assay: Protac activity at GSPT1/CUL4/DDB1/CRBN in human RS4:11/IRMI-2 cells harboring p53 hotspot mutation Y236H/R249G assessed as decrease in GSPT1 protein level by measuring fold change of protein level before and after treatment at 0.1 uM measured after 3 hrs relative to control
[5] = target: T1, Protein cereblon/Eukaryotic peptide chain release factor GTP-binding subunit ERF3A/DNA damage-binding protein 1/Cullin-4A (Homo sapiens); assay: Protac activity at GSPT1/CUL4/DDB1/CRBN in human RS4:11/IRMI-2 cells harboring p53 hotspot mutation Y236H/R249G assessed as decrease in GSPT1 protein level after 2 hrs by Western blot analysis; assay type: cell-based; in short: as §1
[6] = target: Protein cereblon/Eukaryotic peptide chain release factor GTP-binding subunit ERF3A (Homo sapiens) (UniProt Q96SW2+P15170); assay: Inhibition of cereblon binding with GSPT1 in human MDA-MB-231 cells assessed as decrease in GSPT1 degradation at 0.1 uM after 2 hrs in presence of 30 uM lenalidomide by Western blot analysis; assay type: cell-based
Chain of Protein cereblon/Eukaryotic peptide chain release factor GTP-binding subunit ERF3A (Homo sapiens) (P15170 whole entry, looked up): as the sequence (P15170 whole entry, looked up) above
Chain of Protein cereblon/Eukaryotic peptide chain release factor GTP-binding subunit ERF3A (Homo sapiens) (Q96SW2 whole entry, looked up): as the sequence (Q96SW2 whole entry, looked up) above
In short: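 MDA-MB-231 or MDA-MB-468 cells were treated 2 h with or without 30 μM lenalidomide to block cereblon binding. GSPT1 protein level was then assessed by Western blotting.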

[7] = target: GSPT1/E3 ubiquitin-protein ligase Mdm2 (Homo sapiens) (UniProt Q00987+P15170); assay: Binding affinity to GSPT1/MDM2 in human MDA-MB-231 cells assessed as GSPT1 degradation at 0.1 to 1 uM after 2 hrs by Western blot analysis; assay type: cell-based
Chain of GSPT1/E3 ubiquitin-protein ligase Mdm2 (Homo sapiens) (P15170 whole entry, looked up): as the sequence (P15170 whole entry, looked up) above
Chain of GSPT1/E3 ubiquitin-protein ligase Mdm2 (Homo sapiens) (Q00987 whole entry, looked up): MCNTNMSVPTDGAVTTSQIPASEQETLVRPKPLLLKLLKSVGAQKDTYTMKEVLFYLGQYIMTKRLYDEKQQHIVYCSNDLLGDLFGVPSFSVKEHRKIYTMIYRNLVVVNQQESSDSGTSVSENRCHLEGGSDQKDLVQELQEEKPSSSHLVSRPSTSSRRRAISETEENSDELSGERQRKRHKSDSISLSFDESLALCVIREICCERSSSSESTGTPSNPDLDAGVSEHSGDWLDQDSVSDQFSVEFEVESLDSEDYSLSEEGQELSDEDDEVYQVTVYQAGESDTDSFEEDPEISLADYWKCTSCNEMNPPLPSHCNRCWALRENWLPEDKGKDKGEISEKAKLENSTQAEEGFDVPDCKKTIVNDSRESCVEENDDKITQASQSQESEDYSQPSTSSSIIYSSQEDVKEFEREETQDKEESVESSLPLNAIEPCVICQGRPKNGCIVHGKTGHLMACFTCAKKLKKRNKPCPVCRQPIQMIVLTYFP

[8] = target: T1, Protein cereblon/Eukaryotic peptide chain release factor GTP-binding subunit ERF3A/DNA damage-binding protein 1/Cullin-4A (Homo sapiens); assay: Protac activity at GSPT1/CUL4/DDB1/CRBN in human RS4:11/IRMI-2 cells harboring p53 hotspot mutation Y236H/R249G assessed as effect on GSPT1 mRNA level after 3 hrs by qRT-PCR analysis; assay type: cell-based
RS4-11 = assay: Antiproliferative activity against human RS4:11 cells expressing wild type p53 assessed as cell growth inhibition without interaction with cereblon after 4 days by WST-8 assay; assay type: functional, cell-based; conditions: RS4-11, 96 h
In short: (§2)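 Leukemia cells seeded at 10000–20000 cells/well, breast cancer lines at 5000–10000 cells/well. Serially diluted compound added, then 4 days at 37 °C, 5% CO2. Growth read with WST-8 reagent after at least 1 h, absorbance at 450 nm. RS4;11, MOLM-13 and breast lines were grown in RPMI 1640; MV-4-11 and HL-60 in IMDM; all with 10% FBS. Mean ± SE, at least three independent experiments.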

MDA-MB-231 [9] = assay: Antiproliferative activity against human MDA-MB-231 cells transfected with CRBN siRNA LQ-021086-10-0002 assessed as cell growth inhibition after 4 days by WST-8 assay; assay type: functional, cell-based; conditions: MDA-MB-231, 72 h, in the assay text read “after 3 days” for “after 4 days”
In short: (§3)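 MDA-MB-231 or MDA-MB-468 cells transfected for 2 days using Lipofectamine RNAiMAX with MDM2 siRNA, one of two CRBN siRNAs, or non-targeting control siRNA. Compound then added and growth read by WST-8 at 450 nm.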

[10] = target: T2, Eukaryotic peptide chain release factor GTP-binding subunit ERF3A (Homo sapiens, UniProt P15170); assay: Induction of GSPT1 degradation in human MDA-MB-468 cells transfected with CRBN siRNA LQ-021086-10-0002 assessed as decrease in GSPT1 protein level at 0.1 uM after 2 to 24 hrs by Western blot analysis; assay type: cell-based
T2 sequence (P15170 whole entry): as the sequence (P15170 whole entry, looked up) above
In short: (§4)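 MDA-MB-231 or MDA-MB-468 cells transfected 2 days with CRBN siRNA (Lipofectamine RNAiMAX; non-targeting siRNA as control), then exposed to 0.1 μM for 2 h or 24 h. Cell culture was RPMI 1640 with 10% FBS at 37 °C, 5% CO2. GSPT1 and cereblon protein were probed by Western blot.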

MDA-MB-231 [11] = assay: Antiproliferative activity against human MDA-MB-231 cells transfected with MDM2 siRNA assessed as cell growth inhibition after 4 days by WST-8 assay; assay type: functional, cell-based; conditions: MDA-MB-231, 96 h; in short: as §3
[12] = target: T2, Eukaryotic peptide chain release factor GTP-binding subunit ERF3A; assay: Induction of GSPT1 degradation in human MDA-MB-468 cells transfected with CRBN siRNA LQ-021086-11-0002 assessed as decrease in GSPT1 protein level at 0.1 uM after 2 to 24 hrs by Western blot analysis; assay type: cell-based; in short: as §4
MDA-MB-468 [13] = assay: Antiproliferative activity against human MDA-MB-468 cells transfected with CRBN siRNA LQ-021086-11-0002 assessed as cell growth inhibition after 4 days by WST-8 assay; assay type: functional, cell-based; conditions: MDA-MB-468, 96 h; in short: as §3
MDA-MB-231 [14] = assay: Antiproliferative activity against human MDA-MB-231 cells assessed as cell growth inhibition after 4 days in presence of control siRNA for 2 days followed by compound treatment by WST-8 assay; assay type: functional, cell-based; in short: as §3
[15] = target: E3 ubiquitin-protein ligase Mdm2 (Homo sapiens, UniProt Q00987); assay: Induction of MDM2 degradation in human RS4:11 cells assessed as upregulation of p53 at 1 to 30 nM after 2 hrs by Western blot analysis; assay type: cell-based
Chain of E3 ubiquitin-protein ligase Mdm2 (Q00987 whole entry, looked up): as the sequence (Q00987 whole entry, looked up) above
In short: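 Western blots of MDM2 and p53 protein were run on RS4;11 cells (wild-type p53) in RPMI 1640 with 10% FBS. 2×10^6 cells/well were treated at the indicated concentrations for 1 h or 2 h. Lysis was in ice-cold buffer with protease inhibitor, followed by probing with specific antibodies.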

MOLM-13 = assay: Antiproliferative activity against human MOLM13 cells expressing wild type p53 assessed as cell growth inhibition after 4 days by WST-8 assay; assay type: functional, cell-based; conditions: MOLM-13, 96 h; in short: as §2

**Q.** With `O=C1CCC(N2Cc3c(CCCCCNC(=O)[C@@H]4NC5(CCCCC5)[C@@]5(C(=O)Nc6cc(Cl)ccc65)[C@H]4c4cccc(Cl)c4F)cccc3C2=O)C(=O)N1` (some centres not stated) as the compound, how does the Activity [1] read?
**A.** The Activity was “inactive”.

**Q.** What about the Activity [2] of the same compound?
**A.** The Activity was “Tde”.

**Q.** What about the IC50 (MDA-MB-468 [3]) of the same compound?
**A.** Its IC50 is 0.0264 µM.

**Q.** And the fold change [4]?
**A.** Its fold change is 3.7.

**Q.** And the Activity [5]?
**A.** Its Activity is “Active”.

**Q.** And the inhibition [6]?
**A.** The inhibition was “Active”.

**Q.** What about the Activity [7] of the same compound?
**A.** Its Activity is “inactive”.

**Q.** And the Activity [8]?
**A.** The Activity was “inactive”.

**Q.** And the IC50 (RS4-11)?
**A.** Its IC50 is 0.00017 µM.

**Q.** And the IC50 (MDA-MB-231 [9])?
**A.** Its IC50 is greater than 3 µM.

**Q.** And the Activity [10]?
**A.** Its Activity is “inactive”.

**Q.** And the IC50 (MDA-MB-231 [11])?
**A.** The IC50 was 0.0193 µM.

**Q.** What about the Activity [12] of the same compound?
**A.** Its Activity is “inactive”.

**Q.** What about the IC50 (MDA-MB-468 [13]) of the same compound?
**A.** The IC50 was greater than 1 µM.

**Q.** What about the IC50 (MDA-MB-231 [14]) of the same compound?
**A.** Its IC50 is 0.0289 µM.

**Q.** And the Activity [15]?
**A.** Its Activity is “inactive”.

**Q.** And the IC50 (MOLM-13)?
**A.** The IC50 was 0.0246 µM.
